Measurements as given in ChEMBL document CHEMBL1125826, “Synthesis and biological activity of 5-amino- and 5-hydroxyquinolones, and the overwhelming influence of the remote N1-substituent in determining the structure-activity relationship” (1991).
In brackets after ≈: the same amount, converted by molar mass.

Tests used:
Format in all cases: functional
[1] = test system: Bacteria; assay: MIC ratio measured as the mean MICs of gram-negative bacteria
Summary of the method: (§1)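 Geometric mean of the microtitration MICs (µg/mL) over the Gram-negative organisms, and separately over the Gram-positive organisms, of the 10-strain panel; individual MICs averaged from multiple experiments.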

[2] = target: DNA gyrase (Escherichia coli) (UniProt P0AES6+P0AES4); assay: Minimum inhibitory concentration against Escherichia coli DNA-gyrase in supercoiling assay
[3] = test system: Enterococcus faecalis; assay: Antibacterial activity was determined against gram positive organism, Streptococcus faecalis MGH-2; conditions: Enterococcus faecalis; read-out: MIC
Summary of the method: (§2)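 MIC (µg/mL) by standard microtitration against a panel of 10 Gram-positive and Gram-negative organisms; values averaged from multiple experiments.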

[4] = test system: Staphylococcus aureus; assay: Antibacterial activity was determined against gram positive organism, Staphylococcus aureus UC76; summary of the method: as §2
[5] = test system: Streptococcus pyogenes; assay: Antibacterial activity was determined against gram positive organism, Streptococcus pyogenes C203; conditions: Streptococcus pyogenes; read-out: MIC; summary of the method: as §2
[6] = test system: Klebsiella pneumoniae; assay: Antibacterial activity was determined against gram negative organism, Klebsiella pneumoniae MGH-2; conditions: Klebsiella pneumoniae; read-out: MIC; summary of the method: as §2
[7] = test system: Pseudomonas aeruginosa; assay: Antibacterial activity was determined against gram negative organism, Pseudomonas aeruginosa UI-18; conditions: Pseudomonas aeruginosa; read-out: MIC; summary of the method: as §2
[8] = test system: Staphylococcus aureus; assay: Antibacterial activity was determined against gram positive organism, Staphylococcus aureus H228; conditions: Staphylococcus aureus; read-out: MIC; summary of the method: as §2
[9] = test system: Bacteria; assay: Antibacterial activity was determined against gram negative organism, Providencia rettgeri. M1771; conditions: Bacteria; read-out: MIC; summary of the method: as §2
[10] = test system: Enterobacter cloacae; assay: Antibacterial activity was determined against gram negative organism, Enterobacter cloacae MA2646; conditions: Enterobacter cloacae; read-out: MIC
[11] = test system: Streptococcus pneumoniae; assay: Antibacterial activity was determined against gram positive organism, Streptococcus pneumoniae SV-1; conditions: Streptococcus pneumoniae; read-out: MIC; summary of the method: as §2
[12] = test system: Bacteria; assay: MIC ratio measured as the mean MICs of gram-positive bacteria; summary of the method: as §1
[13] = test system: Escherichia coli; assay: Antibacterial activity was determined against gram negative organism, Escherichia coli vogel; conditions: Escherichia coli; read-out: MIC; summary of the method: as §2
[14] = Staphylococcus aureus, read-out: MIC

Row | Geometric mean MIC over Gram-negative bacteria (µg/mL) [1] | MIC [2] | MIC [3] | MIC [4, 14] | MIC [5] | MIC [6] | MIC [7] | MIC [8] | MIC [9] | MIC [10] | MIC [11] | Geometric mean MIC over Gram-positive bacteria (µg/mL) [12] | MIC [13] | MIC [4] | SMILES | Ratio [12]
1 | 0.6 | 2.5 µg/mL (≈ 7.2 µM) | 1.6 µg/mL (≈ 4.61 µM) |  | 1.6 µg/mL (≈ 4.61 µM) | 0.4 µg/mL (≈ 1.15 µM) | 6.3 µg/mL (≈ 18.1 µM) | 1.6 µg/mL (≈ 4.61 µM) | 0.8 µg/mL (≈ 2.3 µM) | 0.2 µg/mL (≈ 0.576 µM) | 1.6 µg/mL (≈ 4.61 µM) | 1.21 | 0.2 µg/mL (≈ 0.576 µM) | 0.4 µg/mL (≈ 1.15 µM) | CCn1cc(C(=O)O)c(=O)c2cc(F)c(N3CC(C)NC(C)C3)cc21 (centres undefined) | 
2 | 1.05 | 3.8 µg/mL (≈ 9.63 µM) | 0.2 µg/mL (≈ 0.507 µM) | 0.1 µg/mL (≈ 0.254 µM) | 0.2 µg/mL (≈ 0.507 µM) | 1.6 µg/mL (≈ 4.06 µM) | 6.3 µg/mL (≈ 16 µM) | 0.2 µg/mL (≈ 0.507 µM) | 1.6 µg/mL (≈ 4.06 µM) | 0.4 µg/mL (≈ 1.01 µM) | 0.2 µg/mL (≈ 0.507 µM) | 0.17 | 0.2 µg/mL (≈ 0.507 µM) |  | CCNCC1CCN(c2c(F)c(N)c3c(=O)c(C(=O)O)cn(CC)c3c2F)C1 (centres undefined) | 
3 | 6.28 | 2.5 µg/mL (≈ 6.08 µM) | 1.6 µg/mL (≈ 3.89 µM) | 0.4 µg/mL (≈ 0.974 µM) | 6.3 µg/mL (≈ 15.3 µM) | 6.3 µg/mL (≈ 15.3 µM) | 25 µg/mL (≈ 60.8 µM) | 1.6 µg/mL (≈ 3.89 µM) | 12.5 µg/mL (≈ 30.4 µM) | 3.1 µg/mL (≈ 7.54 µM) | 1.6 µg/mL (≈ 3.89 µM) | 1.59 | 1.6 µg/mL (≈ 3.89 µM) |  | CCNCC1CCN(c2c(F)c(N)c3c(=O)c(C(=O)O)cn(CC)c3c2Cl)C1 (centres undefined) | 
4 | 0.13 | 2.5 µg/mL (≈ 7.83 µM) | 0.8 µg/mL (≈ 2.51 µM) |  | 0.4 µg/mL (≈ 1.25 µM) | 0.2 µg/mL (≈ 0.626 µM) | 0.8 µg/mL (≈ 2.51 µM) | 0.8 µg/mL (≈ 2.51 µM) | 0.2 µg/mL (≈ 0.626 µM) | 0.1 µg/mL (≈ 0.313 µM) | 0.4 µg/mL (≈ 1.25 µM) | 0.4 | 0.1 µg/mL (≈ 0.313 µM) | 0.1 µg/mL (≈ 0.313 µM) | CCn1cc(C(=O)O)c(=O)c2cc(F)c(N3CCC(N)C3)cc21 (centres undefined) | 
5 |  | 5 µg/mL (≈ 13.6 µM) | 12.5 µg/mL (≈ 34 µM) | 1.6 µg/mL (≈ 4.36 µM) | 12.5 µg/mL (≈ 34 µM) | 0.8 µg/mL (≈ 2.18 µM) | 12.5 µg/mL (≈ 34 µM) | 6.3 µg/mL (≈ 17.1 µM) | 1.6 µg/mL (≈ 4.36 µM) | 0.4 µg/mL (≈ 1.09 µM) | 12.5 µg/mL (≈ 34 µM) |  | 0.4 µg/mL (≈ 1.09 µM) |  | CCn1cc(C(=O)O)c(=O)c2c(O)c(F)c(N3CCNC(C)C3)c(F)c21 (centres undefined) | 
6 | 0.6 | 7.5 µg/mL (≈ 20.5 µM) | 3.1 µg/mL (≈ 8.46 µM) | 0.4 µg/mL (≈ 1.09 µM) | 6.3 µg/mL (≈ 17.2 µM) | 0.4 µg/mL (≈ 1.09 µM) | 3.1 µg/mL (≈ 8.46 µM) | 1.6 µg/mL (≈ 4.37 µM) | 1.6 µg/mL (≈ 4.37 µM) | 0.2 µg/mL (≈ 0.546 µM) | 3.1 µg/mL (≈ 8.46 µM) | 2.07 | 0.2 µg/mL (≈ 0.546 µM) |  | CCn1cc(C(=O)O)c(=O)c2c(N)c(F)c(N3CCNC(C)C3)c(F)c21 (centres undefined) | 
7 | 0.26 | 2.5 µg/mL (≈ 6.59 µM) | 0.1 µg/mL (≈ 0.264 µM) |  | 0.1 µg/mL (≈ 0.264 µM) | 0.2 µg/mL (≈ 0.527 µM) | 1.6 µg/mL (≈ 4.22 µM) | 0.1 µg/mL (≈ 0.264 µM) | 0.4 µg/mL (≈ 1.05 µM) | 0.1 µg/mL (≈ 0.264 µM) | 0.1 µg/mL (≈ 0.264 µM) |  | 0.1 µg/mL (≈ 0.264 µM) | 0.05 µg/mL (≈ 0.132 µM) | CCNCC1CCN(c2c(F)cc3c(=O)c(C(=O)O)cn(CC)c3c2F)C1 (centres undefined) [MERAFLOXACIN] | 0.087

Row | SMILES | Geometric mean MIC over Gram-negative bacteria (µg/mL) [1] | MIC [2] | MIC [3] | MIC [4, 14] | MIC [5] | MIC [6] | MIC [7] | MIC [8] | MIC [9] | MIC [10] | MIC [11] | Geometric mean MIC over Gram-positive bacteria (µg/mL) [12] | MIC [13] | MIC [4] | Ratio [12]
8 | NC1CCN(c2c(F)cc3c(=O)c(C(=O)O)cn(C4CC4)c3c2Cl)C1 (stereo in doubt; 1f-4) | 0.057 | 0.25 µg/mL (≈ 0.683 µM) |  |  |  |  |  |  |  |  |  |  |  |  | 
9 | CCn1cc(C(=O)O)c(=O)c2c(N)c(F)c(N3CCNCC3)cc21 | 0.6 | 2.5 µg/mL (≈ 7.48 µM) | 0.2 µg/mL (≈ 0.598 µM) | 0.05 µg/mL (≈ 0.15 µM) | 0.05 µg/mL (≈ 0.15 µM) | 0.4 µg/mL (≈ 1.2 µM) | 3.1 µg/mL (≈ 9.27 µM) | 0.4 µg/mL (≈ 1.2 µM) | 1.6 µg/mL (≈ 4.79 µM) | 0.2 µg/mL (≈ 0.598 µM) | 0.1 µg/mL (≈ 0.299 µM) | 0.11 | 0.2 µg/mL (≈ 0.598 µM) |  | 
10 | CCn1cc(C(=O)O)c(=O)c2c(N)c(F)c(N3CCNCC3)c(Cl)c21 | 0.79 | 5 µg/mL (≈ 13.6 µM) | 6.3 µg/mL (≈ 17.1 µM) | 0.4 µg/mL (≈ 1.08 µM) | 3.1 µg/mL (≈ 8.41 µM) | 0.4 µg/mL (≈ 1.08 µM) | 6.3 µg/mL (≈ 17.1 µM) | 3.1 µg/mL (≈ 8.41 µM) | 1.6 µg/mL (≈ 4.34 µM) | 0.4 µg/mL (≈ 1.08 µM) | 3.1 µg/mL (≈ 8.41 µM) | 2.37 | 0.2 µg/mL (≈ 0.542 µM) |  | 
11 | NC1CCN(c2c(F)cc3c(=O)c(C(=O)O)cn(C4CC4)c3c2Cl)C1 (stereo in doubt; 1h-4) | 0.029 | 0.5 µg/mL (≈ 1.37 µM) |  |  |  |  |  |  |  |  |  |  |  |  | 
